The list is not random: actives were taken first. Their share in the collection is about 5.9%.
Pf Dd2 inh: blocks growth of Plasmodium falciparum Dd2 parasites; AID 1159554; hit rate 2.3% among 94,000; P. falciparum Dd2 growth, SYBR Green, 72 h; stronger effect = lower value; activity change, % at 10 µM; in the data active = activity change below about -80%; inconclusive = no clear call, values can overlap the other calls
T cruzi growth-1: inhibitors of T. cruzi proliferation; AID 624255; hit rate 5.9% among 77,000; inhibition, % at 8.34 µM; T. cruzi beta-gal in NIH3T3, GalScreen luminescence, 90 h;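 active = mean inhibition above about 93%, with at least 55% of replicates each passing it, limit read from the data, passing the limit was not always enough; inconclusive = only one of those two conditions holds; inactive = neither condition holds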
IDH1 R132H inh: blocks human IDH1 R132H reductase activity | O75874 | diaphorase/resazurin fluorescence, 60 min | AID 624101 | inhibition, % at 10 µM | hit rate 0.18% among 70,000; in the data active = inhibition above about 34%; inconclusive = no clear call, values can overlap the other calls; inactive = below about 11%;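 also: 0% = DMSO and 100% = no enzyme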
Target sequence (O75874 whole entry R132H): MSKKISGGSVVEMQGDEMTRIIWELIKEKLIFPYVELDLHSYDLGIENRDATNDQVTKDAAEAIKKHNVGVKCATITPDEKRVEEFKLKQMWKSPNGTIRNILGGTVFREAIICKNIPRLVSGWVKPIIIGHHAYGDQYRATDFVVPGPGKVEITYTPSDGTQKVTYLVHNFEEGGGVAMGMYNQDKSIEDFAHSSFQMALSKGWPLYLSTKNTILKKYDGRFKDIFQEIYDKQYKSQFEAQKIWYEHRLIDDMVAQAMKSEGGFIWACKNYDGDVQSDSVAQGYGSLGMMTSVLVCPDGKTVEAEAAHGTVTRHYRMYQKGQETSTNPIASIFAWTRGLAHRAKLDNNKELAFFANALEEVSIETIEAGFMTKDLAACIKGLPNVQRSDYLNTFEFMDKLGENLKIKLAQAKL
GASC1 inh: KDM4C (human) demethylase inhibition. Q9H3R0. GST-KDM4C 2-372, H3K9me3 peptide, LANCE TR-FRET. inhibition, % at 12.5 µM. hit rate 0.15% among 96,000;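 active = mean replicate inhibition above about 25%, with at least 55% of replicates also reaching it, limit read from the data, passing the limit was not always enough; inconclusive = only one of those two conditions met; inactive = neither condition met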
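System: N-terminal GST-fused human GASC-1 (KDM4C) fragment, residues 2-372; amount: enzyme final amount 10 nM; incubation: reaction 30 min RT, detection step 1 h RT; medium: HEPES buffer, pH 7.5, plus ascorbate; technique: LANCE TR-FRET, Eu antibody, ULight-streptavidin, EDTA, ex 340 nm, em 618/671 nm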
T cruzi growth-2: blocks T. cruzi growth in NIH3T3 host cells; T. cruzi beta-gal in NIH3T3, GalScreen luminescence, 90 h; shares compounds with T cruzi growth-1; inhibition, % at 8.35 µM; hit rate 72% among 5,600;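 active = mean replicate inhibition above about 95% and at least 55% of replicates individually reaching it, limit read from the data; inconclusive = only one of the two criteria is met; inactive = neither criterion is met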
T cruzi growth-3: inhibitors of T. cruzi proliferation | shares compounds with T cruzi growth-1 | T. cruzi beta-gal in NIH3T3, GalScreen luminescence, 90 h | inhibition, % at 2.09 µM | hit rate 21% among 5,600;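 active = mean inhibition above about 95%, with at least 55% of replicates also reaching it, limit read from the data; inconclusive = meets just one of the two conditions; inactive = meets neither condition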;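 also: plate controls were neutral control median for no effect and positive control median for full effect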
3T3 cytotox: NIH/3T3 (mouse) viability loss | shares compounds with T cruzi growth-1 | NIH/3T3 viability, CellTiter-Glo ATP luminescence, 90 h | hit rate 14% among 5,600 | AID 651742 | cytotoxicity (signal decrease), % at 8.35 µM;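 active = mean signal decrease across replicates above about 35% based on untreated-well scatter, with enough replicates individually passing, limit read from the data; inconclusive = no rule stated though some were filed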;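 also: 0% = median of neutral control wells and 100% = median of positive control wells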
3T3 cytotox 2: NIH/3T3 (mouse) viability loss; shares compounds with T cruzi growth-1; NIH/3T3 viability, CellTiter-Glo ATP luminescence, 90 h; inhibition, % at 24.9 µM; hit rate 56% among 5,600; AID 651744;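 active = mean loss of cell viability signal at or above a set limit, and enough replicates individually reaching it; inconclusive = meets only the mean limit or only the replicate share; inactive = meets neither condition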;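 also: 0% = median of neutral control wells and 100% = median of positive control wells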
Numbers without * were called inactive; ? = inconclusive; / = no result shown.

SMILES	Pf Dd2 inh	T cruzi growth-1	IDH1 R132H inh	GASC1 inh	T cruzi growth-2	T cruzi growth-3	3T3 cytotox	3T3 cytotox 2
COc1cccc(-c2ccc3c(c2)O[C@H](CN(C)C(=O)C2CCC2)[C@H](C)CN([C@H](C)CO)S3(=O)=O)c1	-14	69	0	-4	/	/	/	/
C[C@@H]1CN([C@@H](C)CO)S(=O)(=O)c2ccc(-c3ccncc3)cc2O[C@H]1CN(C)Cc1cncnc1	6	108*	0	0	104*	104*	3	45*
C[C@@H]1CCCCO[C@H](CN(C)C(=O)Nc2ccc(C(F)(F)F)cc2)[C@@H](C)CN([C@H](C)CO)C(=O)c2cc(NS(=O)(=O)c3ccc(F)cc3)ccc2O1	-32	100*	4	0	109*	49	-11	-11
O=C(Cc1ccccc1[N+](=O)[O-])Nc1ccccc1C(=O)NC1CCCCC1	/	/	0	/	/	/	/	/
C[C@H](CO)N1C[C@H](C)[C@H](CN(C)C)Oc2cc(C#Cc3ccccn3)ccc2S1(=O)=O	15	/	0	2	/	/	/	/
Cc1noc(C)c1NC(=O)N1C[C@@H](O)COC[C@@H]2O[C@H](CC(=O)NCC3CC3)CC[C@H]21	/	?	/	4	?	4	-1	-3
COc1cccc(CN2CCCCN3[C@H](C2)[C@@H](c2ccc(C#Cc4cccnc4)cc2)[C@@H]3CO)c1	-71	117*	/	0	94	102*	26	104*
CS(=O)(=O)Nc1ccc2oc3ncccc3c(=O)c2c1	/	/	0	/	/	/	/	/
COCC(=O)Nc1ccc2c(c1)C(=O)N(C)[C@H]1CC[C@H](CC(=O)Nc3ccccc3OC)O[C@@H]1CO2	-17	112*	/	/	?	-4	10	11
C[C@@H]1CN([C@@H](C)CO)C(=O)c2cccc(NC(=O)c3ccc(-c4nccs4)cc3)c2O[C@H]1CN(C)CC1CCCCC1	-70	99*	2	0	117*	74	7	15
N#C[C@H]1[C@H](c2ccc(C#CC3CC3)cc2)[C@H](CO)N1S(=O)(=O)c1ccccc1	-70	101*	/	0	103*	109*	-1	34*
CN(C)CC#Cc1ccc([C@@H]2[C@@H](CO)N3CCCCN(C(=O)Nc4ccc(F)cc4)C[C@@H]23)cc1	-20	?	/	4	106*	82	2	?
CC(C)CC#Cc1ccc2c(c1)O[C@H](CN(C)C(=O)c1cccc(F)c1)[C@H](C)CN([C@H](C)CO)S2(=O)=O	-47	126*	-4	0	104*	108*	29	104*
C[C@@H]1CCCCO[C@H](CN(C)Cc2ccc3c(c2)OCO3)[C@H](C)CN([C@H](C)CO)C(=O)c2cc(NC(=O)Nc3ccccc3)ccc2O1	?	114*	/	5	?	103*	10	104*
CC#CC#C/C=C1\C=CC2(OC=CC2OC(=O)C=C(C)C)O1 (stereo unspecified)	/	/	2	/	/	/	/	/
COc1cccc(-c2ccc3c(c2)O[C@H](CN(C)C(=O)C2CCCCC2)[C@H](C)CN([C@@H](C)CO)S3(=O)=O)c1	-3	117*	/	-1	103*	88	23	89*
COc1ccccc1OCC(=O)Nc1cccc(-c2nc3ccccc3s2)c1	/	/	0	/	/	/	/	/
C[C@@H]1CN([C@H](C)CO)C(=O)c2cc(NC(=O)C3CCCCC3)ccc2O[C@@H](C)CCCCO[C@H]1CN(C)S(=O)(=O)c1ccc(Cl)cc1	-83*	102*	/	1	106*	62	17	70*
CN(C)C(=O)c1ccc(-c2ccc3c(c2)[C@H]2[C@H](CCN2C(=O)Cc2ccccn2)[C@H](CO)N3C)cc1	-30	90	/	-1	/	/	/	/
COc1cccc(C#Cc2ccc([C@@H]3[C@@H](C#N)N(C(=O)C4CCCC4)[C@H]3CO)cc2)c1	-70	/	/	4	/	/	/	/
COc1ccccc1-c1ccc2c(c1)O[C@H](CN(C)C)[C@@H](C)CN([C@H](C)CO)S2(=O)=O	-11	19	-2	1	/	/	/	/
COC(=O)c1cc(NC(=O)COc2ccc(Cl)cc2C)cc(C(=O)OC)c1	/	/	0	/	/	/	/	/
COc1ccc(S(=O)(=O)N[C@@H]2C=C[C@@H](CC(=O)N3CCC(Cc4ccccc4)CC3)O[C@H]2CO)cc1	-37	?	0	-1	65	-7	-7	32*
CC(C)C#Cc1ccc2c(c1)O[C@@H](CN(C)C(=O)c1ccncc1)[C@@H](C)CN([C@H](C)CO)S2(=O)=O	-11	107*	2	-1	102*	?	27	42*
O=C(Cn1nnc2ccccc21)OCc1ccccc1Cl	/	/	0	/	/	/	/	/
SMILES	Pf Dd2 inh	T cruzi growth-1	IDH1 R132H inh	GASC1 inh	T cruzi growth-2	T cruzi growth-3	3T3 cytotox	3T3 cytotox 2
C[C@H](CO)N1C[C@H](C)[C@@H](CN(C)S(=O)(=O)c2cn(C)cn2)Oc2cc(C#Cc3ccccc3)ccc2S1(=O)=O	-65	105*	0	-9	106*	87	23	50*
COc1cc(NC(=O)COc2ccc(Cl)cc2C)c(C(=O)O)cc1OC	/	/	0	/	/	/	/	/
C[C@H](CO)N1C[C@H](C)[C@@H](CN(C)Cc2ccc(C(F)(F)F)cc2)Oc2ccc(NS(C)(=O)=O)cc2CC1=O	1	118*	2	0	109*	103*	-1	47*
COc1ccc(NC(=O)CSc2nc3ccc([N+](=O)[O-])cc3s2)cc1Cl	/	/	0	/	/	/	/	/
CC(C)CC#Cc1ccc([C@H]2[C@H](CO)N3CCCCN(S(=O)(=O)Cc4ccccc4)C[C@@H]23)cc1	?	100*	/	-2	104*	92	24	107*
COc1ccc(CN(C)C[C@H]2OCCCC[C@@H](C)Oc3ccc(NS(=O)(=O)c4ccccc4)cc3C(=O)N([C@H](C)CO)C[C@H]2C)cc1	-55	-18	/	0	/	/	/	/
COc1ccc2c3c(n(C)c2c1)[C@H](CO)N(C(=O)Nc1ccc(F)cc1)CC31CCN(Cc2ccccc2F)CC1	-76	/	/	0	/	/	/	/
